Hits are enriched below; roughly 2.9% of the tested compounds scored in any of these assays.
E coli RNAP: inhibitors of Escherichia coli RNA polymerase; 62,000 tested, 0.2% active; E. coli RNA polymerase, fluorescence transcription assay; P0A8V2; AID 559; inhibition, %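 (tested at 10 µM)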; in the data active means inhibition above about 20%;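 further: 0% = enzyme without compound and 100% = no enzyme blank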
Hsp90 block: displaces geldanamycin probe from tumor Hsp90; P07900; NCI-N417 lysate Hsp90, Cy3B-geldanamycin FP displacement; inhibition, % at 30 µM; 64,000 tested, 0.35% active; AID 429;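 active means inhibition above 50%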;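 further: 0% = tracer plus lysate wells and 100% = tracer alone without lysate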
Cdc25B block: human M-phase inducer phosphatase 2 inhibition; 65,000 tested, 0.1% active; inhibition, %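 (compounds tested at 10 µM final in the well)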; recombinant Cdc25B, OMFP fluorescence Ex485/Em525; AID 368; in the data active means inhibition above about 50%
MKP-1 inh: inhibitors of human MKP-1 phosphatase; recombinant MKP-1, OMFP hydrolysis fluorescence; inhibition, %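 (compounds tested at a single concentration somewhere between 10 and 100 µM)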; 65,000 tested, 0.15% active; AID 374;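 active means inhibition above about 50%, limit read from the data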;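 further: 0% = DMSO max control wells and 100% = wells with enzyme stopped by NaOH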
tolC growth inh: growth inhibitors of E. coli BW25113 tolC mutant; OD615; growth inhibition, % at 10 µM (by protocol); 65,000 tested, 2.2% active; AID 573;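 active means growth inhibition at or above a cutoff equal to the mean over every tested compound plus 3 SD, cut at about 60% in these data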;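 further: growth measured after 20 h incubation at 37 °C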
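Test system: tolC-deleted E. coli BW25113 | Medium: LB with kanamycin 50 µg/mL | Compound dosing: Single concentration, 10 µM final per compound | Schedule: 37 °C, 20 h exposure | Measured by: OD at 615 nm | Evaluation: Percent growth inhibition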
BAP1 inh: blocks human BAP1 ubiquitin-AMC hydrolysis | recombinant BAP1, Ub-AMC hydrolysis fluorescence kinetic; stronger effect = lower value | calls only at 20 µM | 72,000 tested, 0.48% active;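 active means activity remaining at or below 50% of control, provided the compound also passes the data quality filters; inactive means the rest, including low values that fail the filters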;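 further: 100% = DMSO wells rate and 0% = substrate alone blank rate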
Target sequence (Q92560 whole entry, looked up): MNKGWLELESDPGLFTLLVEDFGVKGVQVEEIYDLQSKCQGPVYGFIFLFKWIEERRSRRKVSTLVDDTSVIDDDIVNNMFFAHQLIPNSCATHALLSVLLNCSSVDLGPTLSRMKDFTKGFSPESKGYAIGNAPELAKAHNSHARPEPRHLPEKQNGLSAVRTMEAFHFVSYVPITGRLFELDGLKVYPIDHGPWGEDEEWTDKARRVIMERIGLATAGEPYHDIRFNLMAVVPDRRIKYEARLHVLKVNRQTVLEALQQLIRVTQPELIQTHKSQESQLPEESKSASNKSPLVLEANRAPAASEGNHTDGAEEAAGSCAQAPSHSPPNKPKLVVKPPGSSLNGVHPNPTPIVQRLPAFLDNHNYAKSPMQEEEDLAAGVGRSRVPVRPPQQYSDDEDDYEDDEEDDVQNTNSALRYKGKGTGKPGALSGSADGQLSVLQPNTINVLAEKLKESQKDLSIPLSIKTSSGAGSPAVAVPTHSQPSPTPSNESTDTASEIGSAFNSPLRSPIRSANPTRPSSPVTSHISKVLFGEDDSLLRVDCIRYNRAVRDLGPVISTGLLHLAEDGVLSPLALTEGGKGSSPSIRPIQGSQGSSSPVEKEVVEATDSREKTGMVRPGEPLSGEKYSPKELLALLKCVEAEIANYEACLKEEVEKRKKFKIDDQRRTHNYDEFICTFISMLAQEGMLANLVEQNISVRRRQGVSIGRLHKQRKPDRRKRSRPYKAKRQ
Numbers without * were called inactive.

How did O=C(Nc1ccc(-c2nc3cc(Cl)ccc3o2)cc1)c1ccc(I)cc1 do in these assays?
BAP1 inh: inactive

How did CC(C)(C)c1ccc(C(=O)CCCSC2=C(C#N)C(c3ccco3)C3=C(CCCC3=O)N2)cc1 (stereo not drawn) do in these assays?
E coli RNAP: -4.2; Hsp90 block: -3.1; Cdc25B block: -6.8; MKP-1 inh: 15.5; tolC growth inh: 79.6*

What do the screens show for `Cn1c(C(=O)N2CCc3ccccc3C2)cc2oc3ccccc3c21`?
E coli RNAP: -1.1; Hsp90 block: 3.0; Cdc25B block: -5.3; MKP-1 inh: 9.2; tolC growth inh: 68.8*; BAP1 inh: inactive

How did CC(C)(C)NC(=O)C(c1ccco1)N(C(=O)Cn1nnc(-c2ccc(F)cc2)n1)c1cccc(F)c1 (stereo not drawn) do in these assays?
E coli RNAP: 4.3; Hsp90 block: -2.8; Cdc25B block: 16.3; MKP-1 inh: 31.5; tolC growth inh: 66.7*; BAP1 inh: inactive

How did Clc1ccc(OCc2nc(-c3ccccn3)n[nH]2)cc1 do in these assays?
E coli RNAP: 9.3; Hsp90 block: -3.8; Cdc25B block: 0.9; MKP-1 inh: -11.3; tolC growth inh: 85.1*; BAP1 inh: inactive

Results for CCCn1c(C)nc2c(=O)oc3ccccc3c21 ?
BAP1 inh: inactive

Results for CN(Cc1ccccc1)Cc1nc2c(c(=O)n(C)c(=O)n2C)n1CCCc1ccccc1 ?
Hsp90 block: -0.7; Cdc25B block: -4.8; MKP-1 inh: 15.5; tolC growth inh: 100.0*; BAP1 inh: inactive

Results for COc1ccc(CCN2C(=O)CC(C(=O)Nc3ccccc3OC)SC2=Nc2ccc(F)cc2)cc1 (stereo not drawn) ?
BAP1 inh: inactive

How did O=C(Nc1cccc(F)c1)c1cccnc1N1CCOCC1 do in these assays?
E coli RNAP: 1.3; Hsp90 block: -3.9; Cdc25B block: 10.6; MKP-1 inh: -6.4; tolC growth inh: 0.3; BAP1 inh: inactive

What do the screens show for `Oc1ccc(-c2onc(C(F)(F)F)c2-c2cscn2)c(O)c1`?
E coli RNAP: 3.0; Hsp90 block: 64.6*; Cdc25B block: -18.1; MKP-1 inh: 16.9; tolC growth inh: 18.6; BAP1 inh: inactive

What do the screens show for `COC(=O)Cn1c(=O)sc2ccccc21`?
E coli RNAP: 4.0; Hsp90 block: 1.4; Cdc25B block: -0.5; MKP-1 inh: -2.2; tolC growth inh: -10.9; BAP1 inh: inactive

What do the screens show for `CCOc1ccc(-c2[nH]ncc2Oc2ccccc2OCC)c(O)c1`?
E coli RNAP: 10.3; Hsp90 block: -1.4; Cdc25B block: -0.2; MKP-1 inh: 21.9; tolC growth inh: 95.1*; BAP1 inh: inactive

Results for Cc1ccc(C(=O)N2CCN(c3ccccc3)CC2)cc1C ?
E coli RNAP: 2.6; Hsp90 block: -3.5; Cdc25B block: -11.4; MKP-1 inh: 4.4; tolC growth inh: 5.5; BAP1 inh: inactive

What do the screens show for `O=C(c1noc2c1CCc1ccccc1-2)N1CCCc2ccccc21`?
E coli RNAP: 4.6; Hsp90 block: -6.5; Cdc25B block: 3.8; MKP-1 inh: 0.1; tolC growth inh: 98.7*; BAP1 inh: inactive

Results for Clc1cccc(CSc2nnc(-c3ccccn3)n2Cc2ccco2)c1 ?
E coli RNAP: 8.6; Cdc25B block: 1.0; MKP-1 inh: 4.9; tolC growth inh: 100.0*

What do the screens show for `CC12CC3(C)CC(C)(C1)CC(N)(C2)C3`?
BAP1 inh: inactive

How did O=C(CNCCC1=CCCCC1)Nc1ccccc1N1CCCCC1 do in these assays?
E coli RNAP: 8.4; Hsp90 block: -0.9; Cdc25B block: -25.5; MKP-1 inh: -4.9; tolC growth inh: 100.0*; BAP1 inh: inactive

What do the screens show for `O=C1OC(c2ccc(Br)cc2)(c2ccc(Br)cc2)c2ccccc21`?
BAP1 inh: inactive

Results for O=C(O)CCCC(=O)N1CCc2cc(S(=O)(=O)N3CCc4ccccc43)ccc21 ?
E coli RNAP: -0.2; Hsp90 block: -4.5; Cdc25B block: 2.1; MKP-1 inh: 16.9; tolC growth inh: 74.7*; BAP1 inh: inactive

Results for Cc1c(OCc2ccccc2Cl)ccc2c3c(c(=O)oc12)CCC3 ?
BAP1 inh: inactive

What do the screens show for `CC(=O)C1=C(C)NC(SCC(=O)c2ccc(F)cc2)=C(C#N)C1c1ccco1` (stereo not drawn)?
E coli RNAP: 4.5; Hsp90 block: -7.0; Cdc25B block: 2.8; MKP-1 inh: 12.7; tolC growth inh: 26.3; BAP1 inh: inactive

Results for COc1ccc(-c2nnc(SCc3cc(C)cc(C)c3)o2)cc1 ?
E coli RNAP: 1.2; Hsp90 block: 0.1; Cdc25B block: -11.2; MKP-1 inh: 24.8; tolC growth inh: 69.4*; BAP1 inh: inactive

How did O=C(CSc1nnc(-c2ccccn2)n1Cc1ccco1)c1ccc(Cl)cc1 do in these assays?
E coli RNAP: 6.4; Cdc25B block: 2.1; MKP-1 inh: 15.1; tolC growth inh: 43.7

How did O=C(Nc1nc(-c2ccc(S(=O)(=O)N3CCCC3)cc2)cs1)C1COc2ccccc2O1 (stereo not drawn) do in these assays?
E coli RNAP: 5.8; Hsp90 block: -6.0; Cdc25B block: -2.3; MKP-1 inh: 3.1; tolC growth inh: 17.3

Results for CCN(C(=O)c1ccc(C(C)(C)C)cc1)c1nnc(Cn2nnc3ccccc32)s1 ?
E coli RNAP: 7.7; Hsp90 block: 1.3; Cdc25B block: -13.4; MKP-1 inh: 11.2; tolC growth inh: 62.0*; BAP1 inh: inactive

Results for Cc1cccn2c(=O)c3cc(C(=O)NCc4ccco4)c(=N)n(CCc4ccccc4)c3nc12 ?
E coli RNAP: -28.8; Hsp90 block: -2.0; Cdc25B block: 8.2; MKP-1 inh: 11.6; tolC growth inh: 65.5*

Results for O=C(c1ccc2ccccc2c1)N1CCN(c2ccc(O)cc2)CC1 ?
E coli RNAP: 5.3; Hsp90 block: 91.9*; Cdc25B block: -6.9; MKP-1 inh: 12.7; tolC growth inh: 10.9; BAP1 inh: inactive

How did CC(C)Sc1nc(NCc2ccco2)c2c3c(sc2n1)COC(C)(C)C3 do in these assays?
E coli RNAP: -14.4; Cdc25B block: 1.3; MKP-1 inh: 14.9; tolC growth inh: 64.6*

Results for C=CCn1c(NC(=O)c2ccccc2Cl)c(C#N)c2nc3ccccc3nc21 ?
E coli RNAP: -3.6; Hsp90 block: 60.9*; Cdc25B block: 26.1; MKP-1 inh: 20.0; tolC growth inh: 84.0*; BAP1 inh: inactive

How did CCOC(=O)c1ccc(N=C2SC(C(=O)Nc3ccccc3Cl)CC(=O)N2C)cc1 (stereo not drawn) do in these assays?
BAP1 inh: inactive

What do the screens show for `COCCCN1C(=O)c2[nH]nc(-c3ccccc3O)c2C1c1cccc(Cl)c1` (stereo not drawn)?
E coli RNAP: 9.6; Hsp90 block: -0.3; Cdc25B block: 10.1; MKP-1 inh: 4.8; tolC growth inh: 52.4; BAP1 inh: inactive

High-throughput results from PubChem BioAssay.
